Measurements from ChEMBL document CHEMBL1154235, “Rational design and semisynthesis of betulinic acid analogues as potent topoisomerase inhibitors” (J Nat Prod, 2009).
The source made the active and inactive calls. No cut-off for these calls is given here.

What was measured:
UO-31 = experiment: Cytotoxicity against human UO31 cells assessed as cell growth at 10 uM; type: functional; settings: read-out: Activity
SF-268 = experiment: Cytotoxicity against human SF268 cells assessed as cell growth at 10 uM; type: functional; settings: read-out: Activity
How it was run: (§1)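 Single-dose screen at 10 µM against the 60 human cell line panel, run by the NCI Developmental Therapeutics Program and scored as cell growth.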

SNB-19 = experiment: Cytotoxicity against human SNB19 cells assessed as cell growth at 10 uM; type: functional; settings: read-out: Activity; how it was run: as §1
BT-549 = experiment: Cytotoxicity against human BT549 cells assessed as cell growth at 10 uM; type: functional; settings: read-out: Activity; how it was run: as §1
OVCAR-4 = experiment: Cytotoxicity against human OVCAR4 cells assessed as cell growth at 10 uM; type: functional; settings: read-out: Activity; how it was run: as §1
OVCAR-5 = experiment: Cytotoxicity against human OVCAR5 cells assessed as cell growth at 10 uM; type: functional; settings: read-out: Activity; how it was run: as §1
HOP-92 = experiment: Cytotoxicity against human HOP92 cells assessed as cell growth at 10 uM; type: functional; settings: read-out: Activity; how it was run: as §1
HT-29 = experiment: Cytotoxicity against human HT-29 cells assessed as cell growth at 10 uM; type: functional; settings: read-out: Activity; how it was run: as §1
NCI/ADR-RES = experiment: Cytotoxicity against human NCI/ADR-RES cells assessed as cell growth at 10 uM; type: functional; settings: read-out: Activity; how it was run: as §1
MDA-MB-435 = experiment: Cytotoxicity against human MDA-MB-435 cells assessed as cell growth at 10 uM; type: functional; settings: read-out: Activity; how it was run: as §1
RXF 393 = experiment: Cytotoxicity against human […] cells assessed as cell growth at 10 uM; type: functional; settings: read-out: Activity; how it was run: as §1
DU-145 = experiment: Cytotoxicity against human DU145 cells assessed as cell growth at 10 uM; type: functional; settings: read-out: Activity; how it was run: as §1
HOP-62 = experiment: Cytotoxicity against human HOP62 cells assessed as cell growth at 10 uM; type: functional; settings: read-out: Activity; how it was run: as §1
SK-MEL-28 = experiment: Cytotoxicity against human SK-MEL-28 cells assessed as cell growth at 10 uM; type: functional; settings: read-out: Activity; how it was run: as §1
EKVX = experiment: Cytotoxicity against human EKVX cells assessed as cell growth at 10 uM; type: functional; settings: read-out: Activity; how it was run: as §1
MDA-MB-468 = experiment: Cytotoxicity against human MDA-MB-468 cells assessed as cell growth at 10 uM; type: functional; settings: read-out: Activity; how it was run: as §1
786-0 = experiment: Cytotoxicity against human 786-0 cells assessed as cell growth at 10 uM; type: functional; settings: read-out: Activity; how it was run: as §1
[1] = biological target: DNA topoisomerase 2-alpha (Homo sapiens) (UniProt P11388); experiment: Inhibition of topoisomerase 2 alpha catalytic activity assessed as decatenation of kinetoplast DNA at 100 uM after 15 mins by agarose gel electrophoresis
Sequence of DNA topoisomerase 2-alpha (Homo sapiens) (P11388 whole entry): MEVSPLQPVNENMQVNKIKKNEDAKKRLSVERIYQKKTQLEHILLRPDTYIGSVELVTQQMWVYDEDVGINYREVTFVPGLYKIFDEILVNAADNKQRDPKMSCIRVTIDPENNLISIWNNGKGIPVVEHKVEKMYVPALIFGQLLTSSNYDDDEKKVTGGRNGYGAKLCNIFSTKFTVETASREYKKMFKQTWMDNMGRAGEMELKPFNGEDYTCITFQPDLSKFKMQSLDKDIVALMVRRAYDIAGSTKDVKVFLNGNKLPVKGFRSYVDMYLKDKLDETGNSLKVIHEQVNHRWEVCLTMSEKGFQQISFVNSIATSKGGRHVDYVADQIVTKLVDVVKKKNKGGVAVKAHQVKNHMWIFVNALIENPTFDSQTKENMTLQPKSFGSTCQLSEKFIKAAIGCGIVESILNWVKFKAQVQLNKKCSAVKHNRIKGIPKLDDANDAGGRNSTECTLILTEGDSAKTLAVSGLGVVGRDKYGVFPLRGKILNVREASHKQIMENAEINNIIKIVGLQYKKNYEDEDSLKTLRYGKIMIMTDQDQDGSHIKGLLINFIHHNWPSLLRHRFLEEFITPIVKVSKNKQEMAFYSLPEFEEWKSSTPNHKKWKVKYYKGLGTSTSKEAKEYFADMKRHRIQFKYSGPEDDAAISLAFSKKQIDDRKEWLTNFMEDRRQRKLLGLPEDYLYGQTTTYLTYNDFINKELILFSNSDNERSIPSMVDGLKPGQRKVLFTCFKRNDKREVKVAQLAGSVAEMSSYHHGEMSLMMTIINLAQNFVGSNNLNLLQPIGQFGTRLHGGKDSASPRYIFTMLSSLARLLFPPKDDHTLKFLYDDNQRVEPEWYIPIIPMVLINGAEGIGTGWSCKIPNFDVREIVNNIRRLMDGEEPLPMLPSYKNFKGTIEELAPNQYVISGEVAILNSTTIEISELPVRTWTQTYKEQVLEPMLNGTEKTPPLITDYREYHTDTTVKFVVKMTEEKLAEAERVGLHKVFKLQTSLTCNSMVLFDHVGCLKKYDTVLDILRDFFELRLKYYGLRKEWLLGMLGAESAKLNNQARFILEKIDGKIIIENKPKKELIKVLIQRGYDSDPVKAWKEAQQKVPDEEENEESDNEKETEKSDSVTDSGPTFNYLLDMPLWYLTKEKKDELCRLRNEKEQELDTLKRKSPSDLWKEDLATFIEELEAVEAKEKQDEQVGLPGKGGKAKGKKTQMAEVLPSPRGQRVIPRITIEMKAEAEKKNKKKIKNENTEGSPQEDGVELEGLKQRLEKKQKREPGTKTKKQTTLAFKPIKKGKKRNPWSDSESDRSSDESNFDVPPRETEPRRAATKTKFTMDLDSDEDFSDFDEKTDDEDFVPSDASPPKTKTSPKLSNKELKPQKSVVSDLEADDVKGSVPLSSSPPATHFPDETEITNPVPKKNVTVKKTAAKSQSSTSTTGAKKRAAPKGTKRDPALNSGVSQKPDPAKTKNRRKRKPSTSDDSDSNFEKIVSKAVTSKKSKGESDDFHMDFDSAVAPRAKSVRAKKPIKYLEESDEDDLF

NCI-H23 = experiment: Cytotoxicity against human NCI-H23 cells assessed as cell growth at 10 uM; type: functional; settings: read-out: Activity; how it was run: as §1
SW-620 = experiment: Cytotoxicity against human SW620 cells assessed as cell growth at 10 uM; type: functional; settings: read-out: Activity
K562 = experiment: Cytotoxicity against human K562 cells assessed as cell growth at 10 uM; type: functional; settings: read-out: Activity; how it was run: as §1
CCRF-CEM = experiment: Cytotoxicity against human CCRF-CEM cells assessed as cell growth at 10 uM; type: functional; settings: read-out: Activity; how it was run: as §1
T47D = experiment: Cytotoxicity against human T47D cells assessed as cell growth at 10 uM; type: functional; settings: read-out: Activity
HCT-116 = experiment: Cytotoxicity against human HCT116 cells assessed as cell growth at 10 uM; type: functional; settings: read-out: Activity; how it was run: as §1
COLO 205 = experiment: Cytotoxicity against human COLO205 cells assessed as cell growth at 10 uM; type: functional; settings: read-out: Activity; how it was run: as §1
NCI-H522 = experiment: Cytotoxicity against human NCI-H522 cells assessed as cell growth at 10 uM; type: functional; settings: read-out: Activity; how it was run: as §1
U-251 = experiment: Cytotoxicity against human U251 cells assessed as cell growth at 10 uM; type: functional; settings: read-out: Activity
[2] = Cytotoxicity against human Hs 578T cells assessed as cell growth at 10 uM; type: functional; settings: read-out: Activity; how it was run: as §1

Q: What does the source list for `C=C(C)[C@@H]1CC[C@]2(C(O)=S)CC[C@]3(C)[C@H](CC[C@@H]4[C@@]5(C)CC[C@H](O)C(C)(C)[C@@H]5CC[C@]43C)[C@@H]12`?
A: growth at 10 µM (UO-31): 89.5%; growth at 10 µM (SF-268): 92.7%; growth at 10 µM (SNB-19): 113%; growth at 10 µM (BT-549): 94.8%; growth at 10 µM (OVCAR-4): 112%; growth at 10 µM (OVCAR-5): 119%; growth at 10 µM (HOP-92): 158%; growth at 10 µM (HT-29): 112%; growth at 10 µM (NCI/ADR-RES): 113%; growth at 10 µM (MDA-MB-435): 91.3%; growth at 10 µM (RXF 393): 112%; growth at 10 µM (DU-145): 130%; growth at 10 µM (HOP-62): 80%; growth at 10 µM (SK-MEL-28): 141%; growth at 10 µM (EKVX): 103%; growth at 10 µM (MDA-MB-468): 105%; growth at 10 µM (786-0): 93.8%; inhibition [1]: Active; growth at 10 µM (NCI-H23): 93.4%; growth at 10 µM (SW-620): 92.2%; growth at 10 µM (K562): 127%; growth at 10 µM (CCRF-CEM): 99.1%; growth at 10 µM (T47D): 98.5%; growth at 10 µM (HCT-116): 85.2%; growth at 10 µM (COLO 205): 129%; growth at 10 µM (NCI-H522): 71.9%; growth at 10 µM (U-251): 105%; growth at 10 µM [2]: 105%
